Activity calls are given as the source filed them. No cut-off for these calls is given here.
Assays:
CNE1-LMP1 = experiment: Cytotoxicity against human CNE1-LMP1 cells assessed as reduction in cell viability at 50 uM by MTS assay; type: functional, cell-based
Summary of the method: (§1)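 MTS viability assay. Cells were seeded at 5 × 10^3 per well for 24 h, then exposed to serial dilutions (5, 10, 15, 20, and 50 μM) in medium with 10% FBS and grown for the indicated duration. Controls got DMSO. MTS was added for 1 h at 37 °C and absorbance read at 490 nm. Results are % of control, with IC50 calculated.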

MGC = experiment: Cytotoxicity against human MGC cells assessed as reduction in cell viability at 50 uM by MTS assay; type: functional, cell-based; summary of the method: as §1
PANC-1 = experiment: Cytotoxicity against human PANC1 cells assessed as reduction in cell viability at 50 uM by MTS assay; type: functional, cell-based; summary of the method: as §1
HaCaT [1] = experiment: Cytotoxicity against human HaCaT cells assessed as reduction in cell viability at 50 uM by MTS assay; type: cell-based; summary of the method: as §1
[2] = Cytotoxicity against mouse NIH/3T3 cells assessed as reduction in cell viability at 50 uM by MTS assay; type: cell-based; details: nih3t3, 50 µM; summary of the method: as §1
Hep 3B2 = experiment: Cytotoxicity against human Hep3B2 cells assessed as reduction in cell viability at 50 uM by MTS assay; type: functional, cell-based; summary of the method: as §1
A549 [3] = experiment: Cytotoxicity against human A549 cells assessed as reduction in cell viability at 50 uM by MTS assay; type: functional, cell-based; summary of the method: as §1
MCF7 [4] = experiment: Cytotoxicity against human MCF7 cells assessed as reduction in cell viability at 50 uM by MTS assay; type: functional, cell-based; summary of the method: as §1
A-375 [5] = experiment: Cytotoxicity against human A375 cells assessed as reduction in cell viability at 50 uM by MTS assay; type: functional, cell-based; summary of the method: as §1
ECa-109 = experiment: Cytotoxicity against human EC109 cells assessed as reduction in cell viability at 50 uM by MTS assay; type: functional, cell-based; summary of the method: as §1
[6] = Cytotoxicity against human PANC1 cells assessed as reduction in cell viability by MTS assay; type: functional, cell-based; details: PANC-1; summary of the method: as §1
A-375 [7] = experiment: Cytotoxicity against human A375 cells assessed as reduction in cell viability by MTS assay; type: functional, cell-based; summary of the method: as §1
[8] = Cytotoxicity against human CNE1-LMP1 cells assessed as reduction in cell viability by MTS assay; type: functional, cell-based; summary of the method: as §1
[9] = Cytotoxicity against human EC109 cells assessed as reduction in cell viability by MTS assay; type: functional, cell-based; details: ECa-109; summary of the method: as §1
[10] = Cytotoxicity against human MGC cells assessed as reduction in cell viability by MTS assay; type: functional, cell-based; summary of the method: as §1
[11] = Cytotoxicity against mouse NIH/3T3 cells assessed as reduction in cell viability by MTS assay; type: cell-based; details: NIH3T3; summary of the method: as §1
MCF7 [12] = experiment: Reduction in lactate secretion in human MCF7 cells assessed per 10^5 cells at 20 uM incubated for 12 hrs; type: functional
Summary of the method: (§2)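 Cells were seeded and after 24 h switched to fresh medium with 10% FBS, with or without 20 μM compound. After 12 h, supernatant glucose and lactate were measured on an automatic biochemistry analyzer. Cell numbers were counted in parallel by MTS. Rates (nmol/h/10^5 cells) were computed as the difference from blank medium divided by 12 h and by cell number. LY294002 served as positive control.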

MCF7 [13] = experiment: Reduction in ATP generation in human MCF7 cells at 20 uM incubated for 12 and 24 hrs; type: functional, cell-based
Summary of the method: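 MCF-7 cells were exposed to 20 μM for 2, 4, 6, 8, 12 and 24 h. ATP was measured with a commercial kit, quantified against an ATP standard curve and expressed as % of the control group.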

MCF7 [14] = experiment: Reduction in hexokinase-2 protein expression in human MCF7 cells by SDS-PAGE and Western blotting method; type: functional, cell-based; details: TDE = time-dependent effect
Summary of the method: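 MCF-7 cells were treated for 1, 3, 6, 12, 24 and 48 h and lysed in cold buffer. 50 μg protein was run on 10% SDS-PAGE and transferred to nitrocellulose. Membranes were probed with anti-HK2 primary antibody at 4 °C overnight, then HRP secondary for 1 h at room temperature, with ECL detection. α-Tubulin was the internal control.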

[15] = Cytotoxicity against human Hep3B2 cells assessed as reduction in cell viability by MTS assay; type: functional, cell-based, Hep 3B2; details: Hep3B; summary of the method: as §1
MCF7 [16] = experiment: Cytotoxicity against human MCF7 cells assessed as reduction in cell viability by MTS assay; type: functional, cell-based
MCF7 [17] = experiment: Reduction in glucose uptake in human MCF7 cells assessed per 10^5 cells at 20 uM incubated for 12 hrs (reference value: 5.6 nM/hr/10^5 cells); type: functional; summary of the method: as §2
HaCaT [18] = experiment: Toxicity in human HaCaT cells assessed as reduction in glucose uptake per 10^5 cells at 20 uM incubated for 12 hrs; type: cell-based; summary of the method: as §2
HaCaT [19] = experiment: Cytotoxicity against human HaCaT cells assessed as reduction in cell viability by MTS assay; type: cell-based; summary of the method: as §1
A549 [20] = experiment: Cytotoxicity against human A549 cells assessed as reduction in cell viability by MTS assay; type: functional, cell-based; summary of the method: as §1
HaCaT [21] = experiment: Toxicity in human HaCaT cells assessed as reduction in lactate secretion per 10^5 cells at 20 uM incubated for 12 hrs; type: cell-based; summary of the method: as §2

Compound: C=C1CCC(C2=C/C(=C\C(C)C(N)=O)OC2=O)CC1 (racemic)
- Activity (CNE1-LMP1): inactive
- Activity (MGC): inactive
- Activity (PANC-1): inactive
- Activity (HaCaT [1]): Non-toxic
- Activity [2]: Non-toxic
- Activity (Hep 3B2): inactive
- Activity (A549 [3]): inactive
- Activity (MCF7 [4]): inactive
- Activity (A-375 [5]): inactive
- Activity (ECa-109): inactive

Compound: C=C1CCC(c2coc(/C=C(\C)C(N)=O)c2)CC1
- IC50 [6]: > 50 µM
- IC50 (A-375 [7]): > 50 µM
- IC50 [8]: > 50 µM
- IC50 [9]: > 50 µM
- IC50 [10]: 14.7 µM
- IC50 [11]: > 50 µM
- Activity (MCF7 [12]): 0.5 nM/h
- inhibition (MCF7 [13]): Active
- inhibition (MCF7 [14]): tde
- IC50 [15]: > 50000 nM
- IC50 (MCF7 [16]): 8.4 µM
- Activity (MCF7 [17]): 4.2 nM/h
- Activity (HaCaT [18]): Non-toxic
- IC50 (HaCaT [19]): > 50 µM
- IC50 (A549 [20]): > 50 µM
- Activity (HaCaT [21]): Non-toxic

Compound: C/C(=C\c1cc([C@H]2CC[C@@](O)(CO)CC2)co1)C(N)=O
- Activity (CNE1-LMP1): inactive
- Activity (MGC): inactive
- Activity (PANC-1): inactive
- Activity (HaCaT [1]): Non-toxic
- Activity [2]: Non-toxic
- Activity (Hep 3B2): inactive
- Activity (A549 [3]): inactive
- Activity (MCF7 [4]): inactive
- Activity (A-375 [5]): inactive
- Activity (ECa-109): inactive

Compound: C=C1CCC(C2=C/C(=C/C(C)C(N)=O)OC2=O)CC1 (racemic)
- Activity (CNE1-LMP1): inactive
- Activity (MGC): inactive
- Activity (PANC-1): inactive
- Activity (HaCaT [1]): Non-toxic
- Activity [2]: Non-toxic
- Activity (Hep 3B2): inactive
- Activity (A549 [3]): inactive
- Activity (MCF7 [4]): inactive
- Activity (A-375 [5]): inactive
- Activity (ECa-109): inactive

Compound: CC(=O)OC[C@]1(O)CC[C@H](C2=C/C(=C/C(C)C(N)=O)OC2=O)CC1 (mixture of isomers)
- Activity (CNE1-LMP1): inactive
- Activity (MGC): inactive
- Activity (PANC-1): inactive
- Activity (HaCaT [1]): Non-toxic
- Activity [2]: Non-toxic
- Activity (Hep 3B2): inactive
- Activity (A549 [3]): inactive
- Activity (MCF7 [4]): inactive
- Activity (A-375 [5]): inactive
- Activity (ECa-109): inactive

Compound: CC(/C=C1/C=C([C@H]2CC[C@@](O)(CO)CC2)C(=O)O1)C(N)=O (mixture of isomers)
- Activity (CNE1-LMP1): inactive
- Activity (MGC): inactive
- Activity (PANC-1): inactive
- Activity (HaCaT [1]): Non-toxic
- Activity [2]: Non-toxic
- Activity (Hep 3B2): inactive
- Activity (A549 [3]): inactive
- Activity (MCF7 [4]): inactive
- Activity (A-375 [5]): inactive
- Activity (ECa-109): inactive

Compound: CC(=O)O[C@H]1C(=O)[C@@]2(C)[C@H]([C@H](OC(=O)c3ccccc3)[C@]3(O)C[C@H](OC(=O)[C@H](O)[C@@H](NC(=O)c4ccccc4)c4ccccc4)C(C)=C1C3(C)C)[C@]1(OC(C)=O)CO[C@@H]1C[C@@H]2O [PACLITAXEL]
- IC50 [6]: 0.0011 µM
- IC50 [8]: 0.0042 µM
- IC50 [9]: 0.14 µM
- IC50 [10]: 0.0064 µM
- IC50 [11]: 4.2 µM
- IC50 [15]: 0.016 nM

Source: ChEMBL document CHEMBL3580581, “Bisabolane Sesquiterpenoids from the Plant Endophytic Fungus Paraconiothyrium brasiliense” (J Nat Prod, 2015)
